ChEMBL document CHEMBL1122326, “Nonsteroidal antiinflammatory agents. 2. [(Heteroarylamino)phenyl]alkanoic acids” (J Med Chem, 1983)

Key:
[1] = Evaluated for the acute lethal toxicity in mice on peroral administration of dose; value may range from 1539 to 2362; type: organism-based; conditions: mouse, in vivo, po
Procedure, shortened: (§1)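 Single oral dose, in 0.5% aqueous tragacanth, given to male Std:ddY mice. LD50 was derived from mortality over 7 days.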

Rattus norvegicus [2] = assay: ED50 value was evaluated for antiinflammatory activity by carrageenan-induced rat paw edema method (CPE) on peroral administration; value may range from 3.87 to 25.90; type: functional; conditions: po
Procedure, shortened: (§2)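 Male Wistar rats, 5 to 10 per dose, 4 to 5 doses per drug, given orally in 0.5% aqueous tragacanth. Edema was induced by subcutaneous carrageenin into the left hind paw. A rat counted as positive at ≥25% inhibition versus vehicle at 3 h. ED50 with 95% confidence limits was calculated by Litchfield-Wilcoxon, after a screen at 80 mg/kg.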

[3] = Ratio between UD50 and ED50 in carrageenan paw edema was determined; type: functional
Procedure, shortened: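 Gastric UD50 (fasted male Wistar rats, single oral dose, stomach scored macroscopically at 6 h) was divided by oral CPE ED50 (male Wistar rats, paw carrageenin, ≥25% inhibition at 3 h, Litchfield-Wilcoxon).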

Rattus norvegicus [4] = assay: Evaluated for the UD50 value by gastric ulcer assay in rats on peroral administration of dose; type: functional, Stomach
Procedure, shortened: (§3)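 Male Wistar rats fasted for 24 h were given a single oral dose in 0.5% aqueous tragacanth and killed 6 h later. Stomachs were inspected macroscopically. UD50 is the dose producing ulcers in 50% of rats, taken from each compound's regression line.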

Rattus norvegicus [5] = assay: ED50 value was evaluated for antiinflammatory activity by carrageenan-induced rat paw edema method (CPE) on peroral administration; value may range from 7.05 to 37.13; type: functional; conditions: po; procedure, shortened: as §2
Mus musculus [6] = assay: ED50 value was evaluated for analgesic activity by phenylquinone -induced writhing test in mice on peroral administration; type: functional; conditions: po
Procedure, shortened: (§4)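 Female ddN mice, 5 to 15 per dose, given drug orally in 0.5% aqueous tragacanth. Writhing was induced by ip phenylquinone (0.03%), and writhes were counted over 15 min.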

Mus musculus [7] = assay: ED50 value was evaluated for analgesic activity by phenylquinone -induced writhing test in mice on peroral administration; value may range from 20.6 to 66.0; type: functional; conditions: po; procedure, shortened: as §4
Rattus norvegicus [8] = assay: ED50 value was evaluated for antiinflammatory activity by carrageenan-induced rat paw edema method (CPE) on peroral administration; type: functional; conditions: po; procedure, shortened: as §2
Mus musculus [9] = assay: ED50 value was evaluated for analgesic activity by phenylquinone -induced writhing test in mice on peroral administration; value may range from 35.3 to 283; type: functional; conditions: po; procedure, shortened: as §4
[10] = Evaluated for the acute lethal toxicity in mice on peroral administration of dose; value may range from 430 to 1236; type: organism-based; conditions: mouse, in vivo, po; procedure, shortened: as §1
Rattus norvegicus [11] = assay: Evaluated for the UD50 value by gastric ulcer assay in rats on peroral administration of dose; value may range from 368-807; type: functional, Stomach; procedure, shortened: as §3
Rattus norvegicus [12] = assay: ED50 value was evaluated for antiinflammatory activity by carrageenan-induced rat paw edema method (CPE) on peroral administration; value may range from 39.61 to 80.81; type: functional; conditions: po; procedure, shortened: as §2
Mus musculus [13] = assay: ED50 value was evaluated for analgesic activity by phenylquinone -induced writhing test in ddN strain mice on peroral administration; value ranges from 32.7-76.20; type: functional; conditions: po
Rattus norvegicus [14] = assay: Evaluated for the UD50 value by gastric ulcer assay in rats on peroral administration of dose; value ranges from 82.3-182; type: functional, Stomach; procedure, shortened: as §3
Mus musculus [15] = assay: ED50 value was evaluated for analgesic activity by phenylquinone-induced writhing test in mice on peroral administration; type: functional; conditions: po; procedure, shortened: as §4
Rattus norvegicus [16] = assay: ED50 value was evaluated for antiinflammatory activity by carrageenan-induced rat paw edema method (CPE) on peroral administration; value may range from 50.5 to 120.0; type: functional; conditions: po; procedure, shortened: as §2
Rattus norvegicus [17] = assay: ED50 value was evaluated for antiinflammatory activity by carrageenan-induced rat paw edema method (CPE) on peroral administration; value may range from 12.71 to 51.24; type: functional; conditions: po; procedure, shortened: as §2

Compound | ED50 (Mus musculus [6]) [mg/kg] | ED50 (Rattus norvegicus [8]) [mg/kg] | also measured
CC(C(=O)O)c1ccc(Nc2ccccn2)cc1 (stereo not drawn) | – | – | LD50 [1]: 1910 mg/kg; ED50 (Rattus norvegicus [2]): 10 mg/kg; Ratio [3]: > 64; UD50 (Rattus norvegicus [4]): >640 mg/kg
O=C(O)Cc1ccc(Nc2ccccn2)cc1 | > 100 | – | ED50 (Rattus norvegicus [5]): 15.8 mg/kg
Cc1cc(C(C)C(=O)O)ccc1Nc1ccccn1 (stereo not drawn) | – | 16.8 | ED50 (Mus musculus [7]): 36.9 mg/kg
CC(C(=O)O)c1ccc(Nc2ccc3ccccc3n2)cc1 (stereo not drawn) | ≥ 100 | > 80 | –
Cc1cc(Nc2ccc(C(C)C(=O)O)cc2)ncn1 (stereo not drawn) | ≥ 100 | > 80 | –
CC(C(=O)O)c1ccc(Nc2ccc(Br)cn2)cc1 (stereo not drawn) | – | ≥ 80 | ED50 (Mus musculus [9]): 100 mg/kg
CC(C(=O)O)c1ccc(Nc2ccccn2)c(Cl)c1 (stereo not drawn) | – | – | Ratio [3]: 41.6; LD50 [10]: 729 mg/kg; UD50 (Rattus norvegicus [11]): 545 mg/kg
O=C(O)Cc1ccc(Nc2ccc3ccccc3n2)cc1 | ≥ 100 | > 80 | –
CC(C(=O)O)c1ccc(Nc2ccc([N+](=O)[O-])cn2)cc1 (stereo not drawn) | ≥ 100 | – | ED50 (Rattus norvegicus [12]): 56.6 mg/kg
Cc1cccc(Nc2ccc(C(C)C(=O)O)cc2)n1 (stereo not drawn) | > 100 | > 80 | –
CC(C)Cc1ccc(C(C)C(=O)O)cc1 (stereo not drawn) [IBUPROFEN] | – | – | ED50 (Mus musculus [13]): 50 mg/kg; UD50 (Rattus norvegicus [14]): 124.6 mg/kg
CSc1nccc(Nc2ccc(CC(=O)O)cc2)n1 | – | > 80 | ED50 (Mus musculus [15]): > 100 mg/kg
Cc1cc(Nc2ccc(CC(=O)O)cc2)ncn1 | > 100 | > 80 | –
Cc1cccnc1Nc1ccc(C(C)C(=O)O)cc1 (stereo not drawn) | ≥ 100 | ≥ 80 | –
CC(C(=O)O)c1cccc(Nc2ccccn2)c1 (stereo not drawn) | > 100 | – | ED50 (Rattus norvegicus [16]): 77.9 mg/kg
O=C(O)Cc1ccc(Nc2ccncc2)cc1 | – | > 80 | –
CC(C(=O)O)c1ccc(Nc2ccccc2)cc1 (stereo not drawn) | > 100 | – | ED50 (Rattus norvegicus [17]): 25.5 mg/kg
CC(C(=O)O)c1ccc(Nc2ccccn2)cc1Cl (stereo not drawn) | ≥ 100 | ≥ 80 | –
O=C(O)Cc1cccc(Nc2ccccn2)c1 | ≥ 100 | > 80 | –
Cc1ccc(Nc2ccc(C(C)C(=O)O)cc2)nc1 (stereo not drawn) | ≥ 100 | ≥ 80 | –
Cc1ccnc(Nc2ccc(C(C)C(=O)O)cc2)c1 (stereo not drawn) | > 100 | > 80 | –
CC(C(=O)O)c1ccc(Nc2ccncc2)cc1 (stereo not drawn) | ≥ 100 | > 80 | –
CC(C(=O)O)c1ccc(Nc2ccc(Cl)cn2)cc1 (stereo not drawn) | ≥ 100 | ≥ 80 | –
